Values after ≈ are worked out from the molar mass of the structure shown.
How the values were obtained:
Mus musculus [1] = test: Phototoxicity in Swiss albino mouse assessed as ear thickness at 140 mg/kg, po after 24 hrs of irradiation; format: organism-based; design: dose 140 mg/kg, route oral; conditions: in vivo
Summary of the method: (§1)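 Female Swiss albino mice (~2 months, 20-25 g), fasted ≥18 h, single 140 mg/kg oral gavage dose; groups of 6 (compound, lomefloxacin HCl 140 mg/kg, 0.5% carboxymethylcellulose vehicle 10 ml/kg); UV irradiation 4 h (~18 J/cm²) right after dosing; both ears scored for erythema, oedema, thickness pre-dose, at end of irradiation, and ~24-96 h; thickness given as mean of both ears ± SEM.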

Mus musculus [2] = test: (§2) Phototoxicity in Swiss albino mouse assessed as erythema incidence at 140 mg/kg, po after 48 hrs of irradiation; format: organism-based; design: dose 140 mg/kg, route oral; conditions: in vivo; summary of the method: as §1
Mus musculus [3] = test: Phototoxicity in Swiss albino mouse assessed as ear thickness at 140 mg/kg, po after 96 hrs of irradiation; format: organism-based; design: dose 140 mg/kg, route oral; conditions: in vivo; summary of the method: as §1
Mus musculus [4] = test: Phototoxicity in Swiss albino mouse assessed as ear thickness at 140 mg/kg, po after 72 hrs of irradiation; format: organism-based; design: dose 140 mg/kg, route oral; conditions: in vivo; summary of the method: as §1
Mus musculus [5] = test: Phototoxicity in Swiss albino mouse assessed as erythema incidence at 140 mg/kg, po after 24 hrs of irradiation; format: organism-based; design: dose 140 mg/kg, route oral; conditions: in vivo; summary of the method: as §1
Mus musculus [6] = test: Phototoxicity in Swiss albino mouse assessed as ear thickness at 140 mg/kg, po after 4 hrs of irradiation; format: organism-based; design: dose 140 mg/kg, route oral; conditions: in vivo; summary of the method: as §1
Mus musculus [7] = test: Phototoxicity in Swiss albino mouse assessed as erythema incidence at 140 mg/kg, po after 4 hrs of irradiation; format: organism-based; design: dose 140 mg/kg, route oral; conditions: in vivo; summary of the method: as §1
Mus musculus [8] = test: as §2; format: organism-based; design: dose 140 mg/kg, route oral; conditions: in vivo; summary of the method: as §1; remark: listed apart in the source
Mus musculus [9] = test: Phototoxicity in Swiss albino mouse assessed as ear thickness at 140 mg/kg, po after 48 hrs of irradiation; format: organism-based; design: dose 140 mg/kg, route oral; conditions: in vivo; summary of the method: as §1
Mus musculus [10] = test: Phototoxicity in Swiss albino mouse assessed as erythema incidence at 140 mg/kg, po after 96 hrs of irradiation; format: organism-based; design: dose 140 mg/kg, route oral; conditions: in vivo; summary of the method: as §1
[11] = system: Mycolicibacterium smegmatis; test: Antimycobacterial activity against Mycobacterium smegmatis MC2 by agar dilution method; format: functional
Summary of the method: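 Agar dilution in Middlebrook 7H11 agar with OADC, run along NCCLS-recommended lines; M. smegmatis ATCC 14468 (MC2); MIC determined in duplicate.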

Vero = test: Cytotoxicity against african green monkey Vero cells after 72 hrs by MTT assay; format: cell-based; conditions: Chlorocebus sabaeus
Summary of the method: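 Mammalian Vero cells exposed to compounds at 62.5 µg/ml for 72 h; viability read by cellular conversion of MTT to formazan (Cell Titer 96 non-radioactive proliferation assay).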

[12] = system: Mycobacterium tuberculosis; test: Antimycobacterial activity against Mycobacterium tuberculosis H37Rv by agar dilution method; format: functional
Summary of the method: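 Agar dilution MIC on Middlebrook 7H11 agar with OADC, following the NCCLS-recommended approach, run in duplicate. The MDR clinical isolate was resistant to isoniazid, rifampicin, ethambutol and ofloxacin.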

[13] = biological target: DNA gyrase subunit B (Mycobacterium smegmatis (strain ATCC 700084 / mc(2)155), UniProt A0QNE0); test: Inhibition of Mycobacterium smegmatis MC2 DNA gyrase GyrB ATPase supercoiling activity; design: species or system Mycolicibacterium smegmatis
Chain of DNA gyrase subunit B (Mycobacterium smegmatis (strain ATCC 700084 / mc(2)155), UniProt A0QNE0) (A0QNE0 whole entry): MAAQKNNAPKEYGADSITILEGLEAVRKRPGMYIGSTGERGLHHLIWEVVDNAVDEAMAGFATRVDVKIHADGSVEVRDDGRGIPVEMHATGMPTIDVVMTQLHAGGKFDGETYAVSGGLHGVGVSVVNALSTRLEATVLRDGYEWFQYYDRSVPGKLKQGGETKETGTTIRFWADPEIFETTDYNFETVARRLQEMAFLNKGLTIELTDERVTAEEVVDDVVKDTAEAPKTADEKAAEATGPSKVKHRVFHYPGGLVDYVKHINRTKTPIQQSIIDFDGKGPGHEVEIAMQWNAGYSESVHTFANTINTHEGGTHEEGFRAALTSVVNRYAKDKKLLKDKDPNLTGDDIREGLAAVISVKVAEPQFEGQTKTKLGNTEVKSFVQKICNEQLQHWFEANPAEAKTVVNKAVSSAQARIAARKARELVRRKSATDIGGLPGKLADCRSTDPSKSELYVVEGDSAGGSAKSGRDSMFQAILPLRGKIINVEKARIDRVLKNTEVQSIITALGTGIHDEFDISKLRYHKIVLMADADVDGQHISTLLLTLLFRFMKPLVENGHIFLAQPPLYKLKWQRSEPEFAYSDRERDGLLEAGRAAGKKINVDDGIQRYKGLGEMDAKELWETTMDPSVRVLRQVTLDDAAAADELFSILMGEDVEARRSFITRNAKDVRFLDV
Summary of the method: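 Gyrase purified from M. smegmatis MC2 cells; compounds in DMSO pre-incubated with enzyme, then 400 ng relaxed pUC18 added in 35 mM Tris-HCl pH 7.5, 5 mM MgCl2, 25 mM K glutamate, 2 mM spermidine, 2 mM ATP, BSA, tRNA, 5% glycerol; 30 min; heat-stopped 65 °C 15 min; agarose gel, ethidium bromide staining; ciprofloxacin 10 µg/ml and 5% DMSO controls.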

Structure (SMILES)	MIC [11] [µM]	IC50 (Vero) [µM]	MIC [12] [µM]	further results
CCn1cc(C(=O)O)c(=O)c2cc(F)c(N3CCNC(C)C3)c(F)c21 (stereo not drawn) [LOMEFLOXACIN]				Activity (Mus musculus [1]): 0.48 mm; Activity (Mus musculus [2]): Toxic; Activity (Mus musculus [3]): 0.6 mm; Activity (Mus musculus [4]): 0.64 mm; Activity (Mus musculus [5]): Toxic; Activity (Mus musculus [6]): 0.4 mm; Activity (Mus musculus [7]): Toxic; Activity (Mus musculus [8]): Toxic; Activity (Mus musculus [9]): 0.53 mm; Activity (Mus musculus [10]): Toxic
COc1ccc(CC2C3=C(CCCC3)CCN2c2c(F)c(N)c3c(=O)c(C(=O)O)cn(C4CC4)c3c2OC)cc1 (stereo not drawn)	5.72 (≈ 3.13 µg/mL)	114	2.85 (≈ 1.56 µg/mL)	
COc1c(N2CCSCC2)c(F)cc2c(=O)c(C(=O)O)cn(C3CC3)c12	4.12 (≈ 1.56 µg/mL)	165	2.06 (≈ 0.78 µg/mL)	
CCN(CC)C(=O)C1CCCN(c2c(F)cc3c(=O)c(C(=O)O)cn(C4CC4)c3c2OC)C1 (stereo not drawn)	0.85 (≈ 0.391 µg/mL)	136	1.69 (≈ 0.777 µg/mL)	IC50 [13]: > 109 µM; Activity (Mus musculus [1]): 0.36 mm; Activity (Mus musculus [2]): Non-toxic; Activity (Mus musculus [3]): 0.39 mm; Activity (Mus musculus [4]): 0.39 mm; Activity (Mus musculus [5]): Non-toxic; Activity (Mus musculus [6]): 0.38 mm; Activity (Mus musculus [8]): Non-toxic; Activity (Mus musculus [9]): 0.37 mm; Activity (Mus musculus [10]): Non-toxic
COc1c(N2CCc3ccccc3C2C(=O)NC(C)(C)C)c(F)cc2c(=O)c(C(=O)O)cn(C3CC3)c12 (stereo not drawn)	49.3 (≈ 25 µg/mL)		12.3 (≈ 6.25 µg/mL)	
COc1c(N2CC(C)OC(C)C2)c(F)c([N+](=O)[O-])c2c(=O)c(C(=O)O)cn(C3CC3)c12 (stereo not drawn)	1.79 (≈ 0.779 µg/mL)	144	0.89 (≈ 0.388 µg/mL)	IC50 [13]: 115 µM; Activity (Mus musculus [1]): 0.35 mm; Activity (Mus musculus [2]): Non-toxic; Activity (Mus musculus [3]): 0.33 mm; Activity (Mus musculus [4]): 0.34 mm; Activity (Mus musculus [5]): Non-toxic; Activity (Mus musculus [6]): 0.29 mm; Activity (Mus musculus [8]): Non-toxic; Activity (Mus musculus [9]): 0.36 mm; Activity (Mus musculus [10]): Non-toxic
COc1c(N2CC(C)OC(C)C2)c(F)cc2c(=O)c(C(=O)O)cn(C3CC3)c12 (stereo not drawn)	16 (≈ 6.25 µg/mL)	160	3.99 (≈ 1.56 µg/mL)	
COc1c(N2CCN(C(=O)C3COc4ccccc4O3)CC2)c(F)c([N+](=O)[O-])c2c(=O)c(C(=O)O)cn(C3CC3)c12 (stereo not drawn)	2.74 (≈ 1.56 µg/mL)	110	1.37 (≈ 0.779 µg/mL)	IC50 [13]: > 87.9 µM
COc1c(N2CCN(C(c3ccccc3)c3ccc(Cl)cc3)CC2)c(F)cc2c(=O)c(C(=O)O)cn(C3CC3)c12 (stereo not drawn)	44.5 (≈ 25 µg/mL)		11.1 (≈ 6.25 µg/mL)	
COc1c(N2COCC2(C)C)c(F)c([N+](=O)[O-])c2c(=O)c(C(=O)O)cn(C3CC3)c12	3.7 (≈ 1.56 µg/mL)	148	1.85 (≈ 0.78 µg/mL)	
COc1c(N2CCC(O)(c3ccc(Cl)cc3)CC2)c(F)c([N+](=O)[O-])c2c(=O)c(C(=O)O)cn(C3CC3)c12	11.8 (≈ 6.25 µg/mL)		5.88 (≈ 3.13 µg/mL)	
COc1c(N2CCN(Cc3ccc4c(c3)OCO4)CC2)c(F)c(N)c2c(=O)c(C(=O)O)cn(C3CC3)c12	6.13 (≈ 3.13 µg/mL)		3.06 (≈ 1.56 µg/mL)	
COc1c(N2CCn3cc(C(=O)O)nc3C2)c(F)cc2c(=O)c(C(=O)O)cn(C3CC3)c12	7.08 (≈ 3.13 µg/mL)	141	3.53 (≈ 1.56 µg/mL)	
COc1c(N2COCC2(C)C)c(F)cc2c(=O)c(C(=O)O)cn(C3CC3)c12	16.6 (≈ 6.25 µg/mL)	166	4.14 (≈ 1.56 µg/mL)	
COc1c(N2CCN(C(=O)c3ccco3)CC2)c(F)c([N+](=O)[O-])c2c(=O)c(C(=O)O)cn(C3CC3)c12	12.5 (≈ 6.25 µg/mL)		6.25 (≈ 3.13 µg/mL)	
COc1c(N2CCN(C)C(c3ccccc3)C2)c(F)cc2c(=O)c(C(=O)O)cn(C3CC3)c12 (stereo not drawn)	27.7 (≈ 12.5 µg/mL)		13.8 (≈ 6.25 µg/mL)	

Structure (SMILES)	MIC [11] [µM]	IC50 (Vero) [µM]	MIC [12] [µM]	further results
CCN(CC)C(=O)C1CCCN(c2c(F)c([N+](=O)[O-])c3c(=O)c(C(=O)O)cn(C4CC4)c3c2OC)C1 (stereo not drawn)	12.4 (≈ 6.25 µg/mL)	124	1.55 (≈ 0.782 µg/mL)	
COc1c(N2CCC(n3c(=O)[nH]c4cc(Cl)ccc43)CC2)c(F)c([N+](=O)[O-])c2c(=O)c(C(=O)O)cn(C3CC3)c12	10.9 (≈ 6.25 µg/mL)		5.47 (≈ 3.13 µg/mL)	
COc1c(N2CCc3ccccc3C2C(=O)NC(C)(C)C)c(F)c([N+](=O)[O-])c2c(=O)c(C(=O)O)cn(C3CC3)c12 (stereo not drawn)	2.82 (≈ 1.56 µg/mL)	113	1.41 (≈ 0.779 µg/mL)	IC50 [13]: > 90.5 µM
COc1c(N2CCn3cc(C(=O)O)nc3C2)c(F)c([N+](=O)[O-])c2c(=O)c(C(=O)O)cn(C3CC3)c12	6.42 (≈ 3.13 µg/mL)	128	3.12 (≈ 1.52 µg/mL)	
COc1c(N2CCN(C)C(c3ccccc3)C2)c(F)c([N+](=O)[O-])c2c(=O)c(C(=O)O)cn(C3CC3)c12 (stereo not drawn)	6.3 (≈ 3.13 µg/mL)	126	3.14 (≈ 1.56 µg/mL)	
COc1c(N2CCC(n3c(=O)[nH]c4cc(Cl)ccc43)CC2)c(F)cc2c(=O)c(C(=O)O)cn(C3CC3)c12	5.94 (≈ 3.13 µg/mL)		5.94 (≈ 3.13 µg/mL)	
COc1c(N2CCN(Cc3ccc4c(c3)OCO4)CC2)c(F)cc2c(=O)c(C(=O)O)cn(C3CC3)c12	3.15 (≈ 1.56 µg/mL)	126	1.57 (≈ 0.778 µg/mL)	IC50 [13]: > 101 µM
COc1c(N2CCN(Cc3ccc4c(c3)OCO4)CC2)c(F)c([N+](=O)[O-])c2c(=O)c(C(=O)O)cn(C3CC3)c12	1.44 (≈ 0.778 µg/mL)	116	0.35 (≈ 0.189 µg/mL)	Activity (Mus musculus [1]): 0.28 mm; Activity (Mus musculus [3]): 0.31 mm; Activity (Mus musculus [4]): 0.33 mm; Activity (Mus musculus [5]): Non-toxic; Activity (Mus musculus [6]): 0.27 mm; Activity (Mus musculus [7]): Non-toxic; Activity (Mus musculus [9]): 0.3 mm
COc1c(N2CCC3(CC2)OCCO3)c(F)c([N+](=O)[O-])c2c(=O)c(C(=O)O)cn(C3CC3)c12	6.75 (≈ 3.13 µg/mL)	135	0.84 (≈ 0.389 µg/mL)	
COc1c(N2CCC(O)(c3ccc(Cl)cc3)CC2)c(F)cc2c(=O)c(C(=O)O)cn(C3CC3)c12	12.8 (≈ 6.25 µg/mL)		6.43 (≈ 3.13 µg/mL)	
COc1c(N2CCN(C(c3ccccc3)c3ccc(Cl)cc3)CC2)c(F)c([N+](=O)[O-])c2c(=O)c(C(=O)O)cn(C3CC3)c12 (stereo not drawn)	10.3 (≈ 6.25 µg/mL)	103	1.28 (≈ 0.777 µg/mL)	
COc1c(N2CCC(N3CCCCC3)CC2)c(F)cc2c(=O)c(C(=O)O)cn(C3CC3)c12	14.1 (≈ 6.25 µg/mL)		7.06 (≈ 3.13 µg/mL)	
COc1c(N2CCSCC2)c(F)c([N+](=O)[O-])c2c(=O)c(C(=O)O)cn(C3CC3)c12	3.68 (≈ 1.56 µg/mL)	148	1.84 (≈ 0.779 µg/mL)	IC50 [13]: > 118 µM
COc1ccc(CC2C3=C(CCCC3)CCN2c2c(F)cc3c(=O)c(C(=O)O)cn(C4CC4)c3c2OC)cc1 (stereo not drawn)	2.93 (≈ 1.56 µg/mL)	117	1.46 (≈ 0.778 µg/mL)	IC50 [13]: 75.1 µM
COc1c(N2CCN(C(=O)c3ccco3)CC2)c(F)cc2c(=O)c(C(=O)O)cn(C3CC3)c12	13.7 (≈ 6.25 µg/mL)		13.7 (≈ 6.25 µg/mL)	
COc1c(N2CCC(N3CCCCC3)CC2)c(F)c([N+](=O)[O-])c2c(=O)c(C(=O)O)cn(C3CC3)c12	12.8 (≈ 6.25 µg/mL)		6.41 (≈ 3.13 µg/mL)	
